# pIC50: −log10 of the molar value. Active and inactive are the calls of the source. No cut-off for these calls is given here.
# Tests used:
# [1] = tested on: MV4-11; experiment: Antiproliferative activity against human MV4-11 cells measured after 72 hrs by Celltiter-Glo assay; type: functional, cell-based; details: MV4-11, 72 h
# [2] = tested on: K562; experiment: Antiproliferative activity against human K562 cells measured after 72 hrs by Celltiter-Glo assay; type: functional, cell-based; details: K562, 72 h
# [3] = tested on: HL-60; experiment: Antiproliferative activity against human HL60 cells measured after 72 hrs by Celltiter-Glo assay; type: functional, cell-based; details: HL-60, 72 h
# [4] = tested on: PBMC; experiment: Cytotoxicity against human PBMC cells measured after 72 hrs by Celltiter-Glo assay; type: ADME, cell-based
# [5] = tested on: MV4-11; experiment: Cell cycle arrest in human MV4-11 cells assessed as accumulation at G0/G1 phase at 0.15 uM after 24 hrs by propidium iodide/RNase A staining based FACScalibur flow cytometry analysis (reference value: 50.04 %); type: functional
# [6] = tested on: MV4-11; experiment: Cell cycle arrest in human MV4-11 cells assessed as accumulation at S phase at 0.15 uM after 24 hrs by propidium iodide/RNase A staining based FACScalibur flow cytometry analysis (reference value: 29.92 %); type: functional
# [7] = tested on: MV4-11; experiment: Cell cycle arrest in human MV4-11 cells assessed as accumulation at G2/M phase at 0.15 uM after 24 hrs by propidium iodide/RNase A staining based FACScalibur flow cytometry analysis (reference value: 10.58 %); type: functional
# [8] = tested on: MV4-11; experiment: Cell cycle arrest in human MV4-11 cells assessed as accumulation at G0/G1 phase at 0.3 uM after 24 hrs by propidium iodide/RNase A staining based FACScalibur flow cytometry analysis (reference value: 50.04 %); type: functional
# [9] = tested on: MV4-11; experiment: Cell cycle arrest in human MV4-11 cells assessed as accumulation at S phase at 0.3 uM after 24 hrs by propidium iodide/RNase A staining based FACScalibur flow cytometry analysis (reference value: 29.92 %); type: functional
# [10] = tested on: MV4-11; experiment: Cell cycle arrest in human MV4-11 cells assessed as accumulation at G2/M phase at 0.3 uM after 24 hrs by propidium iodide/RNase A staining based FACScalibur flow cytometry analysis (reference value: 10.58 %); type: functional
# [11] = tested on: MV4-11; experiment: Cell cycle arrest in human MV4-11 cells assessed as accumulation at G0/G1 phase at 0.6 uM after 24 hrs by propidium iodide/RNase A staining based FACScalibur flow cytometry analysis (reference value: 50.04 %); type: functional
# [12] = tested on: MV4-11; experiment: Cell cycle arrest in human MV4-11 cells assessed as accumulation at S phase at 0.6 uM after 24 hrs by propidium iodide/RNase A staining based FACScalibur flow cytometry analysis (reference value: 29.92 %); type: functional
# [13] = tested on: MV4-11; experiment: Cell cycle arrest in human MV4-11 cells assessed as accumulation at G2/M phase at 0.6 uM after 24 hrs by propidium iodide/RNase A staining based FACScalibur flow cytometry analysis (reference value: 10.58 %); type: functional
# [14] = tested on: MV4-11; experiment: Induction of apoptotic cell death in human MV4-11 cells at 0.3 uM after 24 hrs by DAPI-based TUNEL assay; type: functional
# How it was run: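 MV4-11 cells held at 0.3 μM for 24 h, then processed with a one-step TUNEL kit. DNA counterstained with DAPI. Green apoptotic cells seen by fluorescence microscopy, excitation 450−500 nm, emission 515−565 nm.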
# [15] = tested on: MV4-11; experiment: Induction of apoptosis in human MV4-11 cells assessed as decrease in FLT3 expression after 24 hrs by Western blot analysis; type: functional, cell-based
# How it was run: (§1)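 MV4-11 cells (RPMI-1640, 10% FBS, 37 °C, 5% CO2) exposed 24 h to 0.15, 0.3 or 0.6 μM. Lysed in RIPA buffer, protein measured by BCA, 40 μg run on SDS-PAGE and blotted to nitrocellulose. Primary antibodies overnight at 4 °C, HRP anti-rabbit IgG secondary 1 h at rt. Bands detected by ECL.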
# [16] = tested on: MV4-11; experiment: Induction of apoptosis in human MV4-11 cells assessed as decrease in phosphorylated-FLT3 expression after 24 hrs by Western blot analysis; type: functional, cell-based; how it was run: as §1
# [17] = tested on: MV4-11; experiment: Induction of apoptosis in human MV4-11 cells assessed as decrease in c-kit expression after 24 hrs by Western blot analysis; type: functional, cell-based; how it was run: as §1
# [18] = tested on: MV4-11; experiment: Cell cycel arrest in human MV4-11 cells assessed as decrease in CDK2 expression at 0.15 to 0.6 uM after 24 hrs by Western blot analysis; type: functional, cell-based; how it was run: as §1
structure (smiles),measurement,setting,value
CO[C@@H]1[C@H](N(C)c2ncc(-c3c[nH]c4ccc(Cl)cc34)s2)C[C@H]2O[C@]1(C)n1c3ccccc3c3c4c(c5c6cc(Br)ccc6n2c5c31)C(=O)NC4,pIC50,[1],6.15
same,pIC50,[2],< 5.00
same,pIC50,[3],< 5.00
same,pIC50,[4],< 5.00
COc1ccc2[nH]cc(-c3cnc(N(C)[C@@H]4C[C@H]5O[C@@](C)([C@@H]4OC)n4c6ccccc6c6c7c(c8c9cc(Br)ccc9n5c8c64)C(=O)NC7)s3)c2c1,pIC50,[1],6.29
same,pIC50,[2],< 5.00
same,pIC50,[3],< 5.00
same,pIC50,[4],< 5.00
CO[C@@H]1[C@H](N(C)c2ncc(-c3c[nH]c4ccccc34)s2)C[C@H]2O[C@]1(C)n1c3ccccc3c3c4c(c5c6cc(Br)ccc6n2c5c31)C(=O)NC4,pIC50,[1],6.44
same,pIC50,[2],< 5.00
same,pIC50,[3],< 5.00
same,pIC50,[4],< 5.00
CO[C@@H]1[C@H](N(C)c2ncc(-c3c[nH]c4ccc(Br)cc34)s2)C[C@H]2O[C@]1(C)n1c3ccccc3c3c4c(c5c6cc(Br)ccc6n2c5c31)C(=O)NC4,pIC50,[1],6.41
same,pIC50,[2],< 5.00
same,pIC50,[3],< 5.00
same,pIC50,[4],< 5.00
CO[C@@H]1[C@H](N(C)c2ncc(-c3c[nH]c4ccc(Cl)cc34)s2)C[C@H]2O[C@]1(C)n1c3ccccc3c3c4c(c5c6ccccc6n2c5c31)C(=O)NC4,pIC50,[1],6.38
same,pIC50,[2],< 5.00
same,pIC50,[3],< 5.00
same,pIC50,[4],< 5.00
COc1ccc2[nH]cc(-c3cnc(N(C)[C@@H]4C[C@H]5O[C@@](C)([C@@H]4OC)n4c6ccccc6c6c7c(c8c9ccccc9n5c8c64)C(=O)NC7)s3)c2c1,pIC50,[1],6.44
same,pIC50,[2],< 5.00
same,pIC50,[3],< 5.00
same,pIC50,[4],< 5.00
CO[C@@H]1[C@H](N(C)c2ncc(-c3c[nH]c4ccc(Cl)cc34)s2)C[C@H]2O[C@]1(C)n1c3ccccc3c3c4c(c5c6cc(Cl)ccc6n2c5c31)C(=O)NC4,pIC50,[1],6.23
same,pIC50,[2],< 5.00
same,pIC50,[3],< 5.00
same,pIC50,[4],< 5.00
CO[C@@H]1[C@H](N(C)c2ncc(-c3c[nH]c4ccc(F)cc34)s2)C[C@H]2O[C@]1(C)n1c3ccccc3c3c4c(c5c6cc(Cl)ccc6n2c5c31)C(=O)NC4,pIC50,[1],6.49
same,pIC50,[2],< 5.00
same,pIC50,[3],< 5.00
same,pIC50,[4],< 5.00
same,Activity,[5],60.59%
same,Activity,[6],20.19%
same,Activity,[7],10.04%
same,Activity,[8],72.68%
same,Activity,[9],9.23%
same,Activity,[10],6.6%
same,Activity,[11],87.75%
same,Activity,[12],10.18%
same,Activity,[13],0.45%
same,Activity,[14],Active
same,Activity,[15],Dose-dependent effect
same,Activity,[16],Dose-dependent effect
same,Activity,[17],Dose-dependent effect
same,Activity,[18],Active
CO[C@@H]1[C@H](N(C)c2ncc(-c3c[nH]c4ccccc34)s2)C[C@H]2O[C@]1(C)n1c3ccccc3c3c4c(c5c6ccccc6n2c5c31)C(=O)NC4,pIC50,[1],6.40
same,pIC50,[2],< 5.00
same,pIC50,[3],< 5.00
same,pIC50,[4],< 5.00
CO[C@@H]1[C@H](N(C)c2ncc(-c3c[nH]c4ccc(Br)cc34)s2)C[C@H]2O[C@]1(C)n1c3ccccc3c3c4c(c5c6cc(Cl)ccc6n2c5c31)C(=O)NC4,pIC50,[1],6.37
same,pIC50,[2],< 5.00
same,pIC50,[3],< 5.00
same,pIC50,[4],< 5.00
CO[C@@H]1[C@H](N(C)c2ncc(-c3c[nH]c4ccccc34)s2)C[C@H]2O[C@]1(C)n1c3ccccc3c3c4c(c5c6cc(Cl)ccc6n2c5c31)C(=O)NC4,pIC50,[1],6.25
same,pIC50,[2],< 5.00
same,pIC50,[3],< 5.00
same,pIC50,[4],< 5.00
COc1ccc2[nH]cc(-c3cnc(N(C)[C@@H]4C[C@H]5O[C@@](C)([C@@H]4OC)n4c6ccccc6c6c7c(c8c9cc(Cl)ccc9n5c8c64)C(=O)NC7)s3)c2c1,pIC50,[1],6.36
same,pIC50,[2],< 5.00
same,pIC50,[3],< 5.00
same,pIC50,[4],< 5.00
CO[C@@H]1[C@H](N(C)c2ncc(-c3c[nH]c4ccc(Br)cc34)s2)C[C@H]2O[C@]1(C)n1c3ccccc3c3c4c(c5c6ccccc6n2c5c31)C(=O)NC4,pIC50,[1],6.39
same,pIC50,[2],< 5.00
same,pIC50,[3],< 5.00
same,pIC50,[4],< 5.00
CO[C@@H]1[C@H](N(C)c2ncc(-c3c[nH]c4ccc(F)cc34)s2)C[C@H]2O[C@]1(C)n1c3ccccc3c3c4c(c5c6ccccc6n2c5c31)C(=O)NC4,pIC50,[1],6.29
same,pIC50,[2],< 5.00
same,pIC50,[3],< 5.00
same,pIC50,[4],< 5.00
CO[C@@H]1[C@H](N(C)c2ncc(-c3c[nH]c4ccc(F)cc34)s2)C[C@H]2O[C@]1(C)n1c3ccccc3c3c4c(c5c6cc(Br)ccc6n2c5c31)C(=O)NC4,pIC50,[1],6.02
same,pIC50,[2],< 5.00
same,pIC50,[3],< 5.00
same,pIC50,[4],< 5.00
